The source made the active and inactive calls. No cut-off for these calls is given here.
How the values were obtained:
[1] = target: Dual specificity mitogen-activated protein kinase kinase 4 (Homo sapiens) (UniProt P45985); assay: Inhibition of MKK4 (unknown origin) at 10 uM relative to control
Cynomolgus monkey [2] = assay: In vivo inhibition of P38 MAPKalpha in cynomolgus monkey assessed as decrease in TNFalpha level in LPS-stimulated whole blood at 12 mg/kg, po pretreated followed by LPS addition measured after 1 day relative to control; type: functional; settings: Macaca fascicularis
Outline: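 Cynomolgus monkeys were dosed orally, then whole blood was stimulated ex vivo with LPS. TNFα release was compared with vehicle-dosed animals.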

Cynomolgus monkey [3] = assay: Toxicity in cynomolgus monkey assessed as decrease in PQ at 6 to 20 mg/kg, po; type: organism-based, Macaca fascicularis; settings: in vivo
[4] = Cmax in mongrel dog at 30 mg/kg, po by LC-MS/MS analysis; type: ADME, organism-based, Canis lupus familiaris; set-up: dose 30 mg/kg, route oral; settings: in vivo
Outline: (§1)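 Oral single-dose PK; plasma concentrations of parent and metabolite measured. Dogs: blood sampled 0.25 to 24 h after dosing. Humans: healthy subjects, placebo-controlled single-blind randomized consecutive dosing, plasma sampled predose and 0.25–36 h post dose. 10 mg also given fasting and fed in crossover. Parameters derived from individual concentration–time profiles.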

[5] = target: Mitogen-activated protein kinase 10 (Homo sapiens) (UniProt P53779); assay: Inhibition of JNK3 (unknown origin) at 10 uM relative to control
Salmonella typhimurium = assay: Genotoxicity in Salmonella typhimurium in absence of S9 fraction by Ames test; type: toxicity; settings: salmonella enterica subsp. enterica serovar typhimurium
Outline: (§2)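 Bacterial reverse mutation (Ames) test in S. typhimurium and E. coli strains, run with and without S9 mix.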

[6] = AUC (0 to t) in Beagle dog at 40 mg/kg, po by LC-MS/MS analysis; type: ADME, organism-based, Canis lupus familiaris; settings: in vivo
Outline: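 Toxicokinetics from a maximum-tolerated-dose study in four Beagle dogs given 40 mg/kg orally. Plasma levels of both parent and its predominant metabolite were monitored.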

[7] = target: Casein kinase I isoform delta (Homo sapiens) (UniProt P48730); assay: Inhibition of CK1delta (unknown origin) at 10 uM relative to control
Liver [8] = assay: Drug metabolism in human liver microsomes assessed as 4-(4-(4-fluorophenyl)-1-methyl-2-(methylsulfonyl)-1H-imidazol-5-yl)pyridin-2-amine formation at 10 to 100 uM; type: ADME, microsome
Outline: (§3)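 Test compound incubated at 10, 30 and 100 μM with liver microsomes from rat, Cynomolgus monkey or human, and metabolites monitored.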

Mus musculus [9] = assay: Antiarthritic activity in human TNF transgenic mouse model assessed as reduction in synovitis at 20 to 50 mg/kg/day, po for 10 weeks; type: functional, organism-based
Outline: (§4)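 Heterozygous human TNF transgenic mice (8 per group) were dosed orally for ten weeks with 20 or 50 mg/kg/day as a methylcellulose suspension, alongside vehicle and infliximab i.p. controls. Joint swelling and grip strength were scored weekly, and hind paws were examined histologically at the end.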

[10] = Drug uptake in LPS-stimulated female Lewis rat serum at 10 mg/kg, po pretreated for 1 hrs followed by LPS addition measured after 1.5 hrs post dose; type: ADME, organism-based; settings: read-out: Drug uptake
Outline: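 Female Lewis rats, n = 8/group, dosed orally at 10 mg/kg at 1, 3 or 5 h before LPS challenge. Serum aliquots taken 1.5 h after LPS were used to measure drug concentration.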

Liver [11] = assay: Drug metabolism in rat liver microsomes assessed as 4-(4-(4-fluorophenyl)-1-methyl-2-(methylsulfonyl)-1H-imidazol-5-yl)pyridin-2-amine formation at 10 to 100 uM; type: ADME, microsome; outline: as §3
Rattus norvegicus [12] = assay: In vivo inhibition of P38 MAPKalpha in Sprague-Dawley rat assessed as decrease in LPS-stimulated TNFalpha level in serum at 1 mg/kg, po pretreated for 1 hr followed by LPS addition measured after 2 hrs relative to control; type: functional
Outline: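 Sprague–Dawley rats (8/group) were dosed orally with vehicle or 1, 3 or 10 mg/kg. LPS 0.1 mg/kg i.v. was given 1 h after dosing. Blood was collected 2 h later and serum TNFα measured. Inhibition was calculated relative to the mean of vehicle-treated animals.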

[13] = target: Mitogen-activated protein kinase 14 (Homo sapiens, UniProt Q16539); assay: Inhibition of MKK6-mediated p38alpha MAPK (unknown origin) phosphorylation up to 10 uM
Homo sapiens [14] = assay: AUC (infinity) in human assessed as 4-(4-(4-fluorophenyl)-1-methyl-2-(methylsulfinyl)-1H-imidazol-5-yl)pyridin-2-amine formation at 20 mg, po administered as single dose; type: ADME, organism-based; set-up: dose 20 mg, time infinity, route oral; settings: in vivo
Outline: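 Placebo-controlled, single-blind, randomized, consecutive-dosing study in healthy subjects given single oral doses, with 10 mg also given fasting and fed in a crossover. Plasma parent and active metabolite were measured predose and from 0.25 to 36 h post dose. PK parameters were derived from individual concentration–time profiles and reported as means.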

[15] = Half life in Beagle dog at 40 mg/kg, po by LC-MS/MS analysis; type: ADME, organism-based, Canis lupus familiaris; settings: in vivo; outline: as §1
Cynomolgus monkey [16] = assay: In vivo inhibition of P38 MAPKalpha in po dosed cynomolgus monkey assessed as decrease in TNFalpha level in LPS-stimulated whole blood pretreated for 4 weeks followed by ex vivo LPS addition measured on day 27; type: functional, organism-based; settings: Macaca fascicularis
[17] = Drug metabolism in cynomolgus monkey liver microsomes assessed as 4-(4-(4-fluorophenyl)-1-methyl-2-(methylsulfinyl)-1H-imidazol-5-yl)pyridin-2-amine formation at 10 to 100 uM; type: ADME, Macaca fascicularis, microsome; outline: as §3
Homo sapiens [18] = organism: Homo sapiens; assay: Inhibition of cyclinH/MAT1 (unknown origin) at 10 uM relative to control
Homo sapiens [19] = assay: Toxicity in human assessed as effect on heart rate at 50 mg, po administered as single dose; type: organism-based; settings: in vivo
Rattus norvegicus [20] = assay: In vivo inhibition of P38 MAPKalpha in Lewis rat assessed as decrease in LPS-stimulated TNFalpha level in serum at 10 mg/kg, po pretreated for 1 hr followed by LPS addition measured after 1.5 hrs post dose relative to control; type: functional
Outline: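 Lewis rats, n = 8/group: females dosed orally at 10 mg/kg at −1, −3 or −5 h relative to LPS challenge, plus one male group dosed at −1 h. Male and female vehicle controls were given at −1 h. Serum TNFα was measured after LPS and compared with vehicle.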

Escherichia coli = assay: Genotoxicity in Escherichia coli in absence of S9 fraction by Ames test; type: toxicity; outline: as §2
[21] = AUC (0 to t) in female Sprague-Dawley rat at 30 mg/kg, po by LC-MS/MS analysis; type: ADME, organism-based; settings: in vivo
Outline: (§5)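 Rats of each sex received a single oral dose of 30 mg/kg. Plasma concentration–time profiles of parent were determined separately for females and males.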

Rattus norvegicus [22] = assay: Toxicity in Sprague-Dawley rat assessed as increase in ptyalism at 150 mg/kg, po administered via gavage for daily 28 days followed by 2 weeks off without dosing; type: organism-based; settings: in vivo
Mus musculus [23] = assay: Antiarthritic activity in human TNF transgenic mouse model assessed as reduction in bone erosion at 20 to 50 mg/kg/day, po for 10 weeks; type: functional, organism-based; outline: as §4
[24] = AUC (0 to t) in male Sprague-Dawley rat at 30 mg/kg, po by LC-MS/MS analysis; type: ADME, organism-based; settings: in vivo; outline: as §5
[25] = Half life in female Sprague-Dawley rat at 30 mg/kg, po by LC-MS/MS analysis; type: ADME, organism-based; settings: in vivo
Liver [26] = assay: Drug level in rat liver microsomes treated with CBS-3595 at 10 to 100 uM; type: ADME, microsome; outline: as §3
[27] = target: Rho-associated protein kinase 2 (Homo sapiens) (UniProt O75116); assay: Inhibition of ROCK-2 (unknown origin) at 10 uM
Chain of Rho-associated protein kinase 2 (Homo sapiens) (O75116 whole entry, looked up): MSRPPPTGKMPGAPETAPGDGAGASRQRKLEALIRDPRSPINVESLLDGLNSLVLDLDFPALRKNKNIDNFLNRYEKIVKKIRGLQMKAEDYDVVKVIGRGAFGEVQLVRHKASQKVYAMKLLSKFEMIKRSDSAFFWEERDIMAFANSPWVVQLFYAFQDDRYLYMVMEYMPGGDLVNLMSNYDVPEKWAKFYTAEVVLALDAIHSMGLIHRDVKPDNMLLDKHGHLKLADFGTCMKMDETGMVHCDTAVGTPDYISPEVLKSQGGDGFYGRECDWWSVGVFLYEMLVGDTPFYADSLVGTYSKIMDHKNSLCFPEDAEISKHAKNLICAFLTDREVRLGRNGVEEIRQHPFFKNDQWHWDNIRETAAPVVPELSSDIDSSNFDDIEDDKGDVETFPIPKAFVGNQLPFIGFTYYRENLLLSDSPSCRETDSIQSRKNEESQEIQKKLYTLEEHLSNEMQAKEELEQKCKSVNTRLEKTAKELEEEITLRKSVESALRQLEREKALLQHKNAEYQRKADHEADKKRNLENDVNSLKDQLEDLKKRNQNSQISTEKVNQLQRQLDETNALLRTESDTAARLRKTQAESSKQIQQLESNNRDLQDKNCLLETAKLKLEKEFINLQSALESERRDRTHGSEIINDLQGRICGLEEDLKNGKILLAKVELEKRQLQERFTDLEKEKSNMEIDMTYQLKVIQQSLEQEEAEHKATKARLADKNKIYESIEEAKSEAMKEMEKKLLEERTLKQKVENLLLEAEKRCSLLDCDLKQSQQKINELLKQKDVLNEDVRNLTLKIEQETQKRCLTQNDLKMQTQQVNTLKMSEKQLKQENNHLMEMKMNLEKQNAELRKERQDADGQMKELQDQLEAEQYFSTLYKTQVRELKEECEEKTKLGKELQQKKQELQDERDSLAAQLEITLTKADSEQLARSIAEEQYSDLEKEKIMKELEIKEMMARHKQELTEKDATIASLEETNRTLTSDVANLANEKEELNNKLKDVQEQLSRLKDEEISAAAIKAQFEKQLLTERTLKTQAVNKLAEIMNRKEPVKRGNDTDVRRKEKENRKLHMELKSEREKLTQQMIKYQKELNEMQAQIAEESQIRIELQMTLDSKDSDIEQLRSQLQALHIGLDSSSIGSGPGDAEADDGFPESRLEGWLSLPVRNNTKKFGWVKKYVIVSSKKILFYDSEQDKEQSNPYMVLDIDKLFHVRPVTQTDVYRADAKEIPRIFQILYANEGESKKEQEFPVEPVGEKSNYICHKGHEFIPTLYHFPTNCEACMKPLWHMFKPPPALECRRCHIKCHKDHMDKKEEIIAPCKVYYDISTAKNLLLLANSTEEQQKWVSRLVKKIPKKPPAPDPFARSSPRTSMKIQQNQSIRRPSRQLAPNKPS

Chain of Mitogen-activated protein kinase 10 (Homo sapiens) (P53779 whole entry): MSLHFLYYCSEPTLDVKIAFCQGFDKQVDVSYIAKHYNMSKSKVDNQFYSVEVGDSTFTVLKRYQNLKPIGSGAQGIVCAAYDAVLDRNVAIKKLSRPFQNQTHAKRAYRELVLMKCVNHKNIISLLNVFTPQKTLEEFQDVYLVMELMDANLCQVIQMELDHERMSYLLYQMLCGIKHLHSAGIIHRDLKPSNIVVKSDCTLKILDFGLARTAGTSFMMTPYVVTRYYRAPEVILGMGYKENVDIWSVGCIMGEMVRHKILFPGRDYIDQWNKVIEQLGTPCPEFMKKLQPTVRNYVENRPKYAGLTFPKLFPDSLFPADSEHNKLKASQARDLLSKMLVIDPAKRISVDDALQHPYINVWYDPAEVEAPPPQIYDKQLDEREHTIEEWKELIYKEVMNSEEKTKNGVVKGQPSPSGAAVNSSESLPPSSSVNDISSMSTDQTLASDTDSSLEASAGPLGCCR
Chain of Dual specificity mitogen-activated protein kinase kinase 4 (Homo sapiens) (P45985 whole entry): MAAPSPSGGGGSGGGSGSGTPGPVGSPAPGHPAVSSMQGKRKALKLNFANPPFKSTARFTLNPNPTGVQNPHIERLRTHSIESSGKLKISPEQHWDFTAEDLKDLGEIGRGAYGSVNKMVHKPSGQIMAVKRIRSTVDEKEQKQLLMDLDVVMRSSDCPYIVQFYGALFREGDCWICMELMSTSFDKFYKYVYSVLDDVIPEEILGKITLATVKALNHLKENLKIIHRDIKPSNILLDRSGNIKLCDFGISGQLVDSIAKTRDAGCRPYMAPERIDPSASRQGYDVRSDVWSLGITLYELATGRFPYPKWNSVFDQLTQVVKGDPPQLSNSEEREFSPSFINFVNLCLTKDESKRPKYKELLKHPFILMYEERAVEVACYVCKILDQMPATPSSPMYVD
Chain of Mitogen-activated protein kinase 14 (Q16539 whole entry): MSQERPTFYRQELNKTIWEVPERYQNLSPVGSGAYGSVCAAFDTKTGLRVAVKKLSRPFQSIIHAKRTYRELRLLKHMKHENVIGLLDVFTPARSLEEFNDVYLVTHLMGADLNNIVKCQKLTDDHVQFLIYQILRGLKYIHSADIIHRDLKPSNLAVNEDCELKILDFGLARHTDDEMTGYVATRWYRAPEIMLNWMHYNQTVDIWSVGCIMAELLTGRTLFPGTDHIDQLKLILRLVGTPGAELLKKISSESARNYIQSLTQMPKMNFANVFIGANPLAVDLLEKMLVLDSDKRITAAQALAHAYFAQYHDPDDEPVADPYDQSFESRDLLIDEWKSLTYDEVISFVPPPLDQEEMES
Chain of Casein kinase I isoform delta (Homo sapiens) (P48730 whole entry, looked up, canonical isoform): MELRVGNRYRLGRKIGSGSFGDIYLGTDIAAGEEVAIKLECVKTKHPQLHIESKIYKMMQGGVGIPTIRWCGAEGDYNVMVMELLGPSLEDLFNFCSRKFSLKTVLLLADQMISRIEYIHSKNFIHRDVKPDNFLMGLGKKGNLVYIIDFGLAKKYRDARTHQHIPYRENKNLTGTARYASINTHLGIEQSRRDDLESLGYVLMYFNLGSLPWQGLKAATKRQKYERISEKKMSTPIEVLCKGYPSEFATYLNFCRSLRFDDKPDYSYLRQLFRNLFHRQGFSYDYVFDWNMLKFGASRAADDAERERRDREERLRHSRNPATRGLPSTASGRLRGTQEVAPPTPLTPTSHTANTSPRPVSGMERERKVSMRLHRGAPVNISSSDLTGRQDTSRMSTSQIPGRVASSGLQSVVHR

## CC(=O)Nc1cc(-c2c(-c3ccc(F)cc3)nc([S+](C)[O-])n2C)ccn1 (centres undefined)
[1]
  inhibition: 37%
Cynomolgus monkey [2]
  inhibition in vivo at 12 mg/kg: 50%
Cynomolgus monkey [3]
  Activity: Toxic
[4]
  Cmax: 14.3 µM
[5]
  inhibition: 76%
Salmonella typhimurium
  Activity: Non-Toxic
[6]
  AUC(0-t): 93.4 µM·h
[7]
  inhibition: 94%
Liver [8]
  Drug metabolism: Metabolite_Detected
Mus musculus [9]
  Activity: Active
[10]
  concentration at 1.5 h: 237 ng/mL
Liver [11]
  Drug metabolism: Metabolite_Detected
Rattus norvegicus [12]
  inhibition in vivo at 1 mg/kg: 43%
[13]
  inhibition: inactive
Homo sapiens [14]
  AUC: 6.1022 µM·h
[15]
  half-life: 7.8 h
Cynomolgus monkey [16]
  inhibition: Dose-dependent effect
[17]
  Drug metabolism: Metabolite_Detected
Homo sapiens [18]
  inhibition: 54%
Homo sapiens [19]
  Activity: Non-Toxic
Rattus norvegicus [20]
  inhibition in vivo at 10 mg/kg: 76%
Escherichia coli
  Activity: Non-Toxic
[21]
  AUC(0-t): 40.9 µM·h
Rattus norvegicus [22]
  Activity: Toxic
Mus musculus [23]
  Activity: Active
[24]
  AUC(0-t): 29.8 µM·h
[25]
  half-life: 2.2 h

## Cn1c([S+](C)[O-])nc(-c2ccc(F)cc2)c1-c1ccnc(N)c1 (centres undefined)
Liver [26]
  Drug metabolism: Metabolite_Detected
[27]
  inhibition: inactive

Reference: ChEMBL document CHEMBL4028848, “Discovery of N-{4-[5-(4-Fluorophenyl)-3-methyl-2-methylsulfanyl-3H-imidazol-4-yl]-pyridin-2-yl}-acetamide (CBS-3595), a Dual p38α MAPK/PDE-4 Inhibitor with Activity against TNFα-Related Diseases” (J Med Chem, 2017)
